Measured values published in ChEMBL document CHEMBL1765087, “Synthesis and evaluation of cardiac glycoside mimics as potential anticancer drugs” (Bioorg Med Chem, 2011).

Assays:
Sus scrofa = organism: Sus scrofa; test: Binding affinity to pig kidney Na+/K+-ATPase assessed as inorganic phosphate release after 2 hrs
Method in brief: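 Purified pig kidney Na⁺,K⁺-ATPase (specific activity 25–30 U/mg protein) preincubated 2 h with a range of inhibitor concentrations in 130 mM NaCl, 20 mM KCl, 4 mM MgCl₂, 30 mM histidine pH 7.4, 20 °C. 3 mM ATP added, 5 min reaction, released inorganic phosphate measured. Ouabain-insensitive activity (1 mM ouabain) subtracted. K_app from hyperbolic fit.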

MCF7 = test: Antiproliferative activity against human MCF7 cells assessed as cell viability treated for 48 hrs followed by compound washout measured after 72 hrs by fluorometric CellTiter-Blue reagent assay; type: functional, cell-based
Method in brief: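 MCF-7 cells grown in DMEM Glutamax with 10% fetal calf serum, penicillin and streptomycin, 37 °C, 5% CO₂. Seeded 3000 cells/well in triplicate, cultured overnight, then given a dilution series of compound; equivalent DMSO dilution series used for normalization. 48 h exposure, then 72 h in fresh compound-free medium before viability read-out.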

Compound: C[C@]12CC[C@H](S)C[C@H]1CC[C@@H]1[C@@H]2CC[C@]2(C)[C@@H](C3=CC(=O)OC3)CC[C@]12O
- Kapp (Sus scrofa): 0.42 µM
- IC50 (MCF7): 500 nM

Compound: C[C@]12CC[C@H](SCCOCCOCCOCCS[C@H]3CC[C@@]4(C)[C@H](CC[C@@H]5[C@@H]4CC[C@]4(C)[C@@H](C6=CC(=O)OC6)CC[C@]54O)C3)C[C@H]1CC[C@@H]1[C@@H]2CC[C@]2(C)[C@@H](C3=CC(=O)OC3)CC[C@]12O
- Kapp (Sus scrofa): > 53 µM
- IC50 (MCF7): 13000 nM

Compound: C[C@]12CC[C@H](SCCO)C[C@H]1CC[C@@H]1[C@@H]2CC[C@]2(C)[C@@H](C3=CC(=O)OC3)CC[C@]12O
- Kapp (Sus scrofa): 0.48 µM
- IC50 (MCF7): 200 nM

Compound: C[C@]12CC[C@H](SCCOCCOCCS[C@H]3CC[C@@]4(C)[C@H](CC[C@@H]5[C@@H]4CC[C@]4(C)[C@@H](C6=CC(=O)OC6)CC[C@]54O)C3)C[C@H]1CC[C@@H]1[C@@H]2CC[C@]2(C)[C@@H](C3=CC(=O)OC3)CC[C@]12O
- Kapp (Sus scrofa): 20.5 µM
- IC50 (MCF7): 6600 nM

Compound: C[C@]12CC[C@H](SCCOCCOCCOCCO)C[C@H]1CC[C@@H]1[C@@H]2CC[C@]2(C)[C@@H](C3=CC(=O)OC3)CC[C@]12O
- Kapp (Sus scrofa): 2.1 µM
- IC50 (MCF7): 1400 nM

Compound: C[C@]12CC[C@H](SCCOCCOCCO)C[C@H]1CC[C@@H]1[C@@H]2CC[C@]2(C)[C@@H](C3=CC(=O)OC3)CC[C@]12O
- Kapp (Sus scrofa): 1.27 µM
- IC50 (MCF7): 800 nM

Compound: C[C@]12CC[C@H](SCCOCCS[C@H]3CC[C@@]4(C)[C@H](CC[C@@H]5[C@@H]4CC[C@]4(C)[C@@H](C6=CC(=O)OC6)CC[C@]54O)C3)C[C@H]1CC[C@@H]1[C@@H]2CC[C@]2(C)[C@@H](C3=CC(=O)OC3)CC[C@]12O
- Kapp (Sus scrofa): 17.2 µM
- IC50 (MCF7): 8600 nM

Compound: C[C@]12CC[C@H](SCCOCCO)C[C@H]1CC[C@@H]1[C@@H]2CC[C@]2(C)[C@@H](C3=CC(=O)OC3)CC[C@]12O
- Kapp (Sus scrofa): 0.73 µM
- IC50 (MCF7): 400 nM

Compound: C[C@]12CC[C@H](SCCS[C@H]3CC[C@@]4(C)[C@H](CC[C@@H]5[C@@H]4CC[C@]4(C)[C@@H](C6=CC(=O)OC6)CC[C@]54O)C3)C[C@H]1CC[C@@H]1[C@@H]2CC[C@]2(C)[C@@H](C3=CC(=O)OC3)CC[C@]12O
- Kapp (Sus scrofa): 9.9 µM
- IC50 (MCF7): 7000 nM

Compound: C[C@]12CC[C@H](O)C[C@H]1CC[C@@H]1[C@@H]2CC[C@]2(C)[C@@H](C3=CC(=O)OC3)CC[C@]12O [DIGITOXIGENIN]
- Kapp (Sus scrofa): 0.52 µM
- IC50 (MCF7): 600 nM

Compound: C[C@H]1O[C@@H](O[C@H]2[C@@H](O)C[C@H](O[C@H]3[C@@H](O)C[C@H](O[C@H]4CC[C@@]5(C)[C@H](CC[C@@H]6[C@@H]5CC[C@]5(C)[C@@H](C7=CC(=O)OC7)CC[C@]65O)C4)O[C@@H]3C)O[C@@H]2C)C[C@H](O)[C@@H]1O [DIGITOXIN]
- Kapp (Sus scrofa): 0.99 µM
- IC50 (MCF7): 20 nM
